Experimental findings from ChEMBL document CHEMBL1146966, “Beta'-hydroxy-alpha,beta-unsaturated ketones: a new pharmacophore for the design of anticancer drugs” (2006) are described below.

What all share (assay type): functional
The subject of one assay is A2780. The assay can be described thus: Antiproliferative activity against A2780 cell line after 48 hrs by SRB assay. Particulars: Homo sapiens, A2780, 48 h. A digest of the protocol: (§1)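 Human solid tumor cells exposed 48 h to compound in duplicate at five tenfold dilutions, top final concentration 100 µM (DMSO stock at 400× that; controls got matching DMSO). Cells precipitated with ice-cold 50% TCA, fixed 60 min at 4 °C, stained by SRB, OD read at 490 nm. Percentage growth from OD at start versus end of exposure, corrected for medium-only background. GI50 = concentration giving PG +50 (NCI protocol); means of two to four experiments.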
A general note: In SRB staining, fixed cells bind dye roughly in proportion to their protein.

A further assay deals with SW1573. The assay can be described thus: Antiproliferative activity against SW1573 cell line after 48 hrs by SRB assay. As to conditions: Homo sapiens, SW1573, 48 h. Summed up: as §1
For another assay, the system named is WiDr. Briefly: Antiproliferative activity against WiDr cell line after 48 hrs by SRB assay. Particulars: Homo sapiens. A digest of the protocol:
as §1

Regarding `CC(C)CC(O)CC(=O)/C=C\c1ccccc1` (stereo not drawn), the GI50 – broadly, the concentration that inhibits growth by half – with A2780 is 2.6 µM; with SW1573, 13 µM; in the assay with WiDr it was 16 µM.
With `CC(C)C/C=C/C(=O)CC(O)CC(C)C` (stereo not drawn), the concentration for 50% growth inhibition (GI50) with A2780 amounted to 17 µM; in the assay on SW1573, 27 µM; with WiDr, 21 µM.
Take `CC(=O)/C=C/C1CCCCC1`: the GI50 in the assay on A2780 is 21 µM; with SW1573, 30 µM; with WiDr, 23 µM.
The like results for `CC(C)CC(O)C(C)C(=O)/C=C\c1ccc(Br)cc1` (stereo not drawn) were, in that order, 5.5 µM, 11 µM and 12 µM.
Turning to `CC(C)C/C=C(\CO)C(=O)c1ccccc1`, the values for the GI50 in the assay on A2780, in the assay with SW1573 and in the assay with WiDr were 18 µM, 24 µM and 19 µM, respectively.
On to `O=C(/C=C/C1CCCCC1)CC(O)C1CCCCC1` (stereo not drawn), for which the figures for the GI50 with A2780, in the assay with SW1573 and in the assay on WiDr were 1.8 µM, 3.1 µM and 2.9 µM, respectively.
As to `CC(C)C/C=C/C(=O)c1ccccc1`, the results for the GI50 in the assay with A2780, in the assay with SW1573 and with WiDr were 20 µM, 31 µM and 22 µM, respectively.
As to `C/C(=C\C1CCCCC1)C(=O)c1ccccc1`, the GI50 was determined as 28 µM with A2780, 36 µM in the assay on SW1573 and 41 µM with WiDr.
Take `CC(C)(C)/C=C/C(=O)CC(O)C(C)(C)C` (stereo not drawn): the GI50 in the assay with A2780 amounted to 9.9 µM; with SW1573 it was 26 µM; in the assay with WiDr, 59 µM.
The like results for `O=C(/C=C/c1ccccc1)CC(O)c1ccccc1` (stereo not drawn) were, in that order, 3.3 µM, 4.3 µM and 14 µM.
With `CC(C)C/C=C(/C(=O)c1ccccc1)c1ccccc1`, the GI50 in the assay on A2780 was determined as 21 µM; in the assay on SW1573, 33 µM; in the assay on WiDr, 21 µM.
For `O=C(/C=C/CCCCCCCCCCBr)CC(O)CCCCCCCCCCBr` (stereo not drawn), the values for the GI50 with A2780, in the assay on SW1573 and with WiDr were 16 µM, 30 µM and 32 µM, respectively.
With `C/C(=C\CC(C)C)C(=O)c1ccccc1`, the GI50 in the assay on A2780, in the assay with SW1573 and in the assay with WiDr was above 100 µM each time.
Take `CCCCCC/C=C/C(=O)CC(O)CCCCCC` (stereo not drawn): the results for the GI50 with A2780, with SW1573 and in the assay on WiDr were 26 µM, 25 µM and 31 µM, respectively.
In the case of `CCCCCC/C=C/C(C)=O`, the results for the GI50 in the assay on A2780, in the assay with SW1573 and with WiDr were 91 µM, 79 µM and 56 µM, respectively.
For `Cc1ccc(/C=C\C(=O)CC(O)CC(C)C)cc1` (stereo not drawn), the GI50 with A2780 was 3.9 µM; in the assay on SW1573 it was 12 µM; in the assay on WiDr, 15 µM.
